Sampled rows, rich in hits. Any-hit rate of the full collection: about 3.7%.
TAAR1 agonist – human TAAR1 agonists, primary screen, Fluo-8 calcium fluorescence, CHO RD-HGA16 cells. Trace amine-associated receptor 1 (Homo sapiens), Q96RJ0. vehicle wells 0%, saturating PEA agonist 100%. activation, % at 3 µM. actives 0.99% (n = 360,000). AID 624467, 2012;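 active = activation above the mean activation of all test compounds in the run plus 3 SD, cut at about 38% in these data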
Target sequence (Q96RJ0 whole entry, looked up): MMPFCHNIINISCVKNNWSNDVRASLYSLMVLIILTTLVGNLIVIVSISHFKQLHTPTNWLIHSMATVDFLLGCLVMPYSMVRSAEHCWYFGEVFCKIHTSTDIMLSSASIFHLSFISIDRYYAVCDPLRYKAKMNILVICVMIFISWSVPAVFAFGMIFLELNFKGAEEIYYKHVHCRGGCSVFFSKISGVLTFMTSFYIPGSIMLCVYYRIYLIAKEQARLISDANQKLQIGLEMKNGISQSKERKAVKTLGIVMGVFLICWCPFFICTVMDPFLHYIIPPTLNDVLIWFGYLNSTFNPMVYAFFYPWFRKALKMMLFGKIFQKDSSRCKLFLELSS
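Test system: RD-HGA16 (CHO) cells co-expressing Gα16 and hTAAR1 | Doses: Single dose, 3 µM | Schedule: 17-24 h seeding, 75 min 37 °C dye, 30 min RT | Evaluation: % activation from peak over basal fluorescence ratio, DMSO-to-PEA scaled | Technique: Kinetic Fluo-8 calcium fluorescence | Benchmarks: Low control DMSO, high control PEA (EC100)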
rCAG binder – binders of r(CAG) RNA repeats, primary screen, biochemical, fluorescence. inhibition, % at 3 µM. AID 651821, 2012. actives 1.3% (n = 370,000). r(CAG) RNA repeat, TO-PRO-1 dye displacement fluorescence;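 active = inhibition above the plate cutoff, the mean of all test compounds on that plate plus 3 SD, cut at about 35% in these data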;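 also: 0% = DMSO alone and 100% = 100 µM mitoxantrone as full dye displacement; higher means more dye released from RNA so lower well fluorescence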
TAAR1 antag – human TAAR1 antagonists, primary screen, Fluo-8 calcium fluorescence, CHO RD-HGA16 cells; Trace amine-associated receptor 1 (Homo sapiens), Q96RJ0; antagonist; inhibition, % at 3 µM; actives 1.5% (n = 360,000); AID 624466, 2012;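 active = inhibition above a per-plate cutoff, the mean inhibition of test compounds on that plate plus 3 SD, cut at about 49% in these data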;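 also: 0% = DMSO plus EC80 beta-PEA response and 100% = DMSO alone without agonist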
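Material: RD-HGA16 CHO cells with stable hTAAR1 and Gα16; Dosing: single nominal final test compound concentration of 3 µM; Schedule: seeding 17-24 h prior, 75-min 37 °C, 30-min RT dye loading; Detection: kinetic Fluo-8 calcium fluorescence measurement; Measure: % inhibition from peak post-agonist over basal fluorescence ratio; Benchmarks: vehicle and agonist controls.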
HCV NS3 hel inh – inhibitors of HCV NS3 helicase, primary screen, biochemical, Cy5 molecular beacon fluorescence; Hepatitis C virus NS3 helicase; NS3 helicase DNA unwinding; inhibition, % at 10.9 µM; actives 0.56% (n = 290,000); AID 1800, 2009;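 active = inhibition above the mean of all tested compounds plus 3 SD, set per campaign, cut at about 35% in these data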;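 also: 0% = DMSO wells and 100% = thioflavine S control wells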
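test system = hepatitis C virus NS3 helicase domain fragment enzyme | reagent = annealed dual-labelled DNA beacon duplex, ATP-started | times = 1 h at 25 °C | detection = Cy5 fluorescence, 0 and 60 min reads | read-out basis = percent inhibition from t60/t0 fluorescence ratio | control set = DMSO and thioflavine S | replication = one well per compound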
core dimer inh – inhibitors of HCV core protein dimerization, primary screen, biochemical, TR-FRET, high-throughput; TR-FRET GST/Flag-core106 dimerization, 1536-well; inhibition, % at 5 µM; actives 0.33% (n = 300,000); AID 1899, 2009;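 active = inhibition above the mean of all tested compounds plus 3 SD, set per screening campaign, cut at about 45% in these data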
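System – GST-tagged and Flag-tagged HCV core protein residues 1-106 · Repeats – one well for each compound · Technique – TR-FRET 671 and 617 nm emission · Doses – one concentration, 5 µM, in 0.5% DMSO · Times – 4 h, 22.5 °C incubation · Also added – Eu donor and XL665 acceptor anti-tag antibodies · Measure – percent inhibition of core106 dimerization signal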
TAAR1 ag confirm – human TAAR1 agonists, retest of hits, confirmation, Fluo-8 calcium fluorescence, CHO RD-HGA16 cells | scaled: DMSO 0%, maximal phenethylamine 100% | activation, % at 3 µM | shares compounds with TAAR1 agonist | actives 82% (n = 2,400);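 active = activation above a cutoff set at the run's mean compound activation plus 3 SD, cut at about 39% in these data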
Ga16 ag counter – nonselective calcium mobilization agonists, CHO-Ga16 cells, counter-screen for hTAAR1 agonist project, cell-based, fluorescence, CHO-Ga16 parental line. shares compounds with TAAR1 agonist. Fluo-8 calcium fluorescence; normalized to maximal ATP response, DMSO zero. activation, % at 3 µM. actives 50% (n = 2,400). AID 651787, 2012;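 active = activation above the run cutoff, the mean activation over all tested wells plus 3 SD, cut at about 12% in these data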;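 also: 0% = DMSO wells and 100% = maximal ATP response on the peak over basal ratio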
TAAR1 desensitize – TAAR1 desensitization by agonist hits, confirmation, counter-screen for TAAR1 agonist project, cell-based, fluorescence, tachyphylaxis | AID 651951, 2012 | inhibition, % at 3 µM | CHO RD-HGA16 hTAAR1, Fluo-8 calcium, beta-PEA response inhibition | shares compounds with TAAR1 agonist | actives 46% (n = 2,400);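 active = inhibition above the run cutoff, the mean inhibition of all test compounds plus 3 SD, cut at about 49% in these data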;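 also: beta-PEA stimulus applied at its EC80; loss of beta-PEA calcium signal after compound pretreatment read as receptor desensitization; 0% = DMSO with beta-PEA at EC80 and 100% = DMSO alone without agonist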
Ga16 nonsel ant – inhibition of ATP-evoked calcium response in CHO-Ga16 cells, counter-screen for TAAR1 agonist project, cell-based, fluorescence. CHO-Ga16 ATP-induced calcium, Fluo-8 fluorescence. actives 39% (n = 2,400). shares compounds with TAAR1 agonist. inhibition, % at 3 µM;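 active = inhibition above the plate's mean compound inhibition plus 3 SD, computed per plate, cut at about 22% in these data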;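 also: 0% = EC80 ATP with DMSO and 100% = DMSO wells without ATP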
Active calls of the source: *; / = not tested or not shown.

SMILES | TAAR1 agonist | rCAG binder | TAAR1 antag | HCV NS3 hel inh | core dimer inh | TAAR1 ag confirm | Ga16 ag counter | TAAR1 desensitize | Ga16 nonsel ant
O=C(NCCc1ccccc1)OCc1cn(Cc2ccc(F)cc2)nn1 | / | 2.1 | / | / | / | / | / | / | /
COc1ccc(CC(=O)NC(=S)Nc2ccc(S(N)(=O)=O)cc2)cc1 | 80.9* | -0.4 | 28.4 | 0.5 | 8.5 | 88.2* | 39.6* | 46.5 | 27.9*
CC1=CC(C)(C)N(C(=O)c2ccc(F)cc2)c2cc3c(cc21)OCO3 | 59.0* | -1.8 | 36.9 | -6.8 | 3.4 | 62.5* | 40.8* | 45.6 | 33.8*
Cc1ccc(Oc2ccc(Oc3ccc(C)cc3)nn2)cc1 | 66.2* | -2.5 | 68.5* | 6.0 | 0.1 | 4.8 | 17.4* | 11.9 | 17.5
COc1ccc(C)cc1S(=O)(=O)NCC(c1ccco1)N1CCc2ccccc2C1 (stereo not drawn) | 42.0* | -2.4 | -14.6 | / | 6.8 | 62.2* | 1.5 | 19.2 | 10.2
CCOc1ccc(NC(=O)Cc2c(C(=O)O)n(C)c3ccccc23)cc1 | 6.5 | 20.4 | 9.2 | 0.2 | -2.7 | / | / | / | /
COCCCNC(=O)C[C@H]1C[C@@]2(C(=O)OC)C(=C[C@H](C3CCCC3)O[C@@H]2C)N(Cc2cccc3ccccc23)C1=O | / | 0.8 | / | / | / | / | / | / | /
C/C(CC(=O)Nc1ccc2c(c1)OCCO2)=N\NC(=O)Cc1ccc(Cl)cc1 | 1.0 | 4.5 | 3.3 | -0.9 | -3.4 | / | / | / | /
COc1ccc(S[C@]2(C(=O)N3CCN(c4ncccn4)CC3)CC(=O)N(c3ccc4ccccc4c3)[C@@H]2c2ccc(OC)cc2)cc1 | / | 14.1 | / | / | / | / | / | / | /
CCCc1cc(=O)[nH]c(SCC(=O)Nc2cc(S(=O)(=O)N3CCOCC3)ccc2Cl)n1 | 0.8 | 16.0 | -13.0 | / | / | / | / | / | /
COc1ccc(-c2cc(C3CCN(Cc4ccc([N+](=O)[O-])cc4)CC3)[nH]n2)cc1 | 48.5* | -4.9 | -6.3 | -18.1 | 2.4 | 39.8* | 17.8* | 3.0 | 14.9
COC(=O)C1=C(C)N(Cc2cccc(C(F)(F)F)c2)C(=NCc2cc(OC)c(OC)c(OC)c2)NC1c1ccc(F)cc1 (stereo not drawn) | 59.8* | 6.4 | 51.9* | / | / | 23.2 | 15.9* | 17.0 | 29.6*
N/C(=N\OC(=O)COc1ccccc1Cl)c1ccccn1 | 1.2 | -0.4 | 17.1 | -5.7 | -3.4 | / | / | / | /
Cc1ccc2c(c1)[C@H]1[C@H](CO2)[C@H](c2ccccc2)[C@]2(C)C(=O)N(Cc3ccc(F)cc3)CC(=O)N12 | 61.5* | -166.9 | 34.1 | / | / | 28.8 | 19.0* | 17.0 | 19.1
C#Cc1cccc(OCC(C)CN2CCC(C(O)(c3ccccc3)c3ccccc3)CC2)c1 (stereo not drawn) | / | 0.4 | / | / | / | / | / | / | /
CCOC(=O)c1c(C)[nH]c(C(=O)CN2C(=O)NC(CC)(c3ccccc3)C2=O)c1C (stereo not drawn) | 53.4* | -1.1 | 19.8 | -24.4 | 5.7 | 34.3 | 12.0* | 20.2 | 9.7
Cc1ccccc1C1C2=C(Nc3[nH]n(-c4ccccc4)c(=O)c31)c1ccccc1C2=O (stereo not drawn) | / | / | / | 16.0 | -6.0 | / | / | / | /
O=C(O)[C@H]1CCCC[C@H]1C(=O)NCCc1ccccc1 | 85.0* | -2.6 | 85.2* | -10.4 | -2.1 | 96.8* | 5.2 | 92.0* | 5.0
